From the EternaBench riboswitch data

Test system: MS2 coat protein
Assay: apparent Kd, MS2 coat protein; higher = weaker binding; RNA-MaP array; FMN 200 µM where present
Method in brief: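 Each design was made on Illumina sequencing-chip clusters by stalled E. coli RNA polymerase and titrated with SNAP-549-labelled MS2 coat protein from 0.7 or 1.5 nM, doubling to 3 µM, in the absence and then the presence of constant ligand. The buffer was 100 mM Tris-HCl pH 7.5, 80 mM KCl, 4 mM MgCl2, BSA, DTT, yeast tRNA and Tween-20. The apparent Kd is the median of filtered per-cluster fits of binding curves, with green signal normalised to red-channel RNA signal and control-cluster median Fmax.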

[1] = designed as: OFF switch for flavin mononucleotide, no ligand
[2] = ligand present: flavin mononucleotide, designed as: OFF switch for flavin mononucleotide
[3] = designed as: ON switch for flavin mononucleotide, no ligand
[4] = ligand present: flavin mononucleotide, designed as: ON switch for flavin mononucleotide

Sequence: CAUCAUUCUGUAAGGAUAUUAAUCGAGUGACUUAUUAAGAAGGUACAUGAGGAUCACCCAUGUGGGAGGUGAGG
- apparent Kd [1]: 363 nM
- apparent Kd [2]: 947 nM

Sequence: CAUGUGUAAGGAUAUGACAAUGGUAUCGAAAGAUACCAUUGUCAGAAGGUACAUGAGGAUCACCCAUGUGGAUC
- apparent Kd [1]: 198 nM
- apparent Kd [2]: 91 nM

Sequence: CAUUAAUUAAUUAUAUUAAUUAUACAGGAUAUGUAACAUGAGGAUCACCCAUGUAUUCAAUGUAAACAGAAGGGUAUAUCUAGU
- apparent Kd [1]: 14.6 nM
- apparent Kd [2]: 13 nM

Sequence: CAUUCGUGUCUAGGAUAUGAGUGACAAGCACGAGAUUUUCUCGCCGCUAGCUCAGAAGGAGACAUGAGGAUCACCCAUGUAAGG
- apparent Kd [1]: 96.4 nM
- apparent Kd [2]: 17.4 nM

Sequence: CCAAGGAGAGGAUAUACACGGUUAUGGCCUCUUGAGUGGCGACAUGAGGAUCACCCAUGUAGAAGGCUCAGGGC
- apparent Kd [1]: 20.2 nM
- apparent Kd [2]: 57.4 nM

Sequence: CCACAGGUAGGAUAUGCUGGGUGGGAUAAAUAUUUCCUGAGACAUGAGGAUCACCCAUGUAGAAGGACCAAAAG
- apparent Kd [1]: 18.3 nM
- apparent Kd [2]: 16.1 nM

Sequence: CCACGAGACUAAGGAUAUGGAGUGUCAACAUAAAACAUGAGGAUCACCCAUGUAAAGAGUACAAUUCAGAAGGUAGAGACGUGG
- apparent Kd [3]: 21.9 nM
- apparent Kd [4]: 21.5 nM

Sequence: CCACGAGACUAAGGAUAUGGAGUGUCAACAUAAAACAUGAGGAUCACCCAUGUAAAGAGUACGAUUCAGAAGGUAGAGACGUGG
- apparent Kd [3]: 38.3 nM
- apparent Kd [4]: 23.7 nM

Sequence: CCACGGCACUCGUUGGUACGGGCAGAGGAUAUCGACAUGAGGAUCACCCAUGUGGAUGUAUAUGUCGAGAAGGCUGAUUCGUCU
- apparent Kd [1]: 44 nM
- apparent Kd [2]: 197 nM

Sequence: CCACGUCACAUCUACAUGAGGAUCACCCAUGUCGAAAGACAUGAGGAUAUGCAUCCUAAUUGGAUGCAGAAGGCAUGGACGUGG
- apparent Kd [3]: 1080 nM
- apparent Kd [4]: 71.2 nM

Sequence: CCACGUCCCAUUAACAUGAGGAUCACCCAUGUCAAAAGACAUGAGGAUAUGCUACCUAAUUGGUAGCAGAAGGCAUGGACGUGG
- apparent Kd [3]: 953 nM
- apparent Kd [4]: 87.8 nM

Sequence: CCACUCUAUGCAGGAUAUCGAGCCUGGGCCUUAUUUUUUGUAAACAUGAGGAUCACCCAUGUCUUCGAGAAGGGCAUAACAACG
- apparent Kd [1]: 178 nM
- apparent Kd [2]: 241 nM

Sequence: CCAGAGGUCACAGGAUAUGACUCGUCCAAUUGGUCAGAAGGGUGAAUCACAUUAUGUAUACAUGAGGAUCACCCAUGUCCUACG
- apparent Kd [3]: 64.4 nM
- apparent Kd [4]: 165 nM

Sequence: CCAGAGUGAGGAUAUGCAUAAAGGUGCUGUCCCGUGGCUUGACAUGAGGAUCACCCAUGUAGAAGGUGCGUUGU
- apparent Kd [1]: 48.7 nM
- apparent Kd [2]: 40.3 nM

Sequence: CCAUAACUGUGAGGAUAUUGUUGCGUUUAGUGACGAGAAGGCAUUCAUGUGAUAUAUACAUACAUGAGGAUCACCCAUGUUGUA
- apparent Kd [3]: 31 nM
- apparent Kd [4]: 25.5 nM

Sequence: CCAUCGAGUGUGAGGAUAUGCUGGUCCUUGGAUCAGCAGAAGGCACAUGAGGAUCACCCAUGUGGAAACGGUGG
- apparent Kd [1]: 26.6 nM
- apparent Kd [2]: 191 nM

Sequence: CCAUGCGGAUGAGGAUAUUCAUCCAUGAGGAUAGAAGAAGGCAUACAUGAGGAUCACCCAUGUAUACGCAUGAGGAUCCCUUAC
- apparent Kd [1]: 27.3 nM
- apparent Kd [2]: 22.3 nM

Sequence: CCAUGCGGAUGAGGAUAUUCAUCUAUGAGGAUAGAAGAAGGCAUACAUGAGGAUCACCCAUGUAUACGCAUGAGGAUCCCUUAC
- apparent Kd [1]: 24 nM
- apparent Kd [2]: 26 nM

Sequence: CCAUGUUAGCAGGAUAUGCCAUUAUUCCUUUACGCAGAAGGGCUUACAUGAGGAUCACCCAUGUAACAUUUCAU
- apparent Kd [1]: 13.4 nM
- apparent Kd [2]: 29.5 nM

Sequence: CCCAGUUAUCUAGGAUAUUGUACAUGAGGAUCACCCAUGUAAUAAAUGAGGAUUUCGGGUGUCUACAAGAAGGAGAGGAUAGGC
- apparent Kd [1]: 28.6 nM
- apparent Kd [2]: 26.1 nM

Sequence: CCCGCCAUACAGAAGGGAAACAUGAGGAUCAGCCGCGACAUGAGGAUCACCCAUGUUUACCUAUUUCAGGAUAUGUACACUCCC
- apparent Kd [3]: 470 nM
- apparent Kd [4]: 225 nM

Sequence: CCCGUCAUCGAGAAGGCCUCAACAUGAGGAUCACCCAUGUUGUAAUAUGGGAGGAUAUCGAUGAUACAGCUACGUUUCGUAGGG
- apparent Kd [3]: 17.3 nM
- apparent Kd [4]: 6.33 nM

Sequence: CCGAAUGUCACAGGAUAUGGUCCGGGCUCACGACCAGAAGGGUGAUCUCACAUGAGGAUCACCCAUGUGUAGGCGUUAGGCUAC
- apparent Kd [3]: 35.3 nM
- apparent Kd [4]: 114 nM

Sequence: CCGAGUAGCGCAGGAUAUGACUUGGUUGUUUGGUCAGAAGGGUGAUUCUCGGUAAGAAACAGGACAUGAGGAUCACCCAUGUCA
- apparent Kd [3]: 102 nM
- apparent Kd [4]: 24.9 nM

Sequence: CCGGAAAAGGAGGAUAUAGGAGUCGAUAGACACCUAGAAGGUCUGACAUGAGGAUCACCCAUGUGUCCUACCGG
- apparent Kd [1]: 21.2 nM
- apparent Kd [2]: 30.2 nM

Sequence: CCGGAAACGGGUAGCCAGACAUGAGGAUCACCCAUGUGAUCAGAGGAUAUGGAUCCUAAUUGGAUCCAGAAGGCUGUCAGCUAC
- apparent Kd [3]: 554 nM
- apparent Kd [4]: 74.8 nM

Sequence: CCGGAAACGGGUAGCCUGACAUGAGGAUCACCCAUGUGAACCGAGGAUAUGGAUCCUAAUUGGAUCCAGAAGGUGGCAGGCUAC
- apparent Kd [3]: 681 nM
- apparent Kd [4]: 245 nM

Sequence: CCGGAAACGGGUAGCCUGACAUGAGGAUCACCCAUGUGAUCCAAGGAUAUGGAUCCUAAUUGGAUCCAGAAGGUGGUUGGCUAC
- apparent Kd [3]: 76.7 nM
- apparent Kd [4]: 1200 nM

Sequence: CCGGAAACGGGUAGCUGACAUGAGGAUCACCCAUGUGUUUCACAGGAUAUGGAUCCUAAUUGGAUCCAGAAGGGUGUCAGCUAC
- apparent Kd [3]: 1040 nM
- apparent Kd [4]: 157 nM

Sequence: CCGGAUACGGGUAGCUGACAUGAGGAUCACCCAUGUGAAUCUGAGGAUAUGGAUCCUAAUUGGAUCCAGAAGGCAGUCAGCUAC
- apparent Kd [3]: 618 nM
- apparent Kd [4]: 61.5 nM

Sequence: CCGGCAUAGGAGGAUAUAGGAGUCGAUAGACACCUAGAAGGCCUGACAUGAGGAUCACCCAUGUGUCCUACCGG
- apparent Kd [1]: 14.1 nM
- apparent Kd [2]: 23.2 nM

Sequence: CCGUUACAUGAGGAUCACCCAUGUGAGGAUAUCGGGAUGACUGGCAGCGUGCGGGACACGAGAAGGCACUGGGC
- apparent Kd [1]: 55.5 nM
- apparent Kd [2]: 65.1 nM

Sequence: CCUAAGGACACAGGAUAUAGCGUGGUUGCUGGGCUCCAACGGCGAGCGGCGCUAGAAGGGUGACCACAUGAGGAUCACCCAUGU
- apparent Kd [3]: 532 nM
- apparent Kd [4]: 162 nM

Sequence: CCUAGUUGGUAAGGAUAUCCUACACUGUUCUGACCCGUGCAAGCUACAUGAGGAUCACCCAUGUAGGAGAAGGUGCGUCAACGC
- apparent Kd [1]: 9.11 nM
- apparent Kd [2]: 9.13 nM

Sequence: CCUAUAAGAAAAUAGACGAAGUGGCCAGAAGGUGAAUGCCACAUGAGGAUCACCCAUGUUUCGAUCAAGGAUAUGGUUUCUCAC
- apparent Kd [3]: 497 nM
- apparent Kd [4]: 129 nM

Sequence: CCUAUACAUGAGGAUCACCCAUGUCAGGAUAUAGAAAGCCGCGGAAUAGGCCGCGGCACUAGAAGGGACUGGCU
- apparent Kd [1]: 27.5 nM
- apparent Kd [2]: 40.5 nM

Sequence: CCUAUGUAAGGAUAUAGCCACAUUACGAAUAAGUAGUGUGGCUAGAAGGUACAUGAGGAUCACCCAUGUAUGGG
- apparent Kd [1]: 195 nM
- apparent Kd [2]: 40.6 nM

Sequence: CCUCGACAUGAGGAUCACCCAUGUCAGGAUAUUGUGUAUCGGGUUUUUUACCGAAAGGCGAGAAGGGAUGUGUG
- apparent Kd [1]: 16.9 nM
- apparent Kd [2]: 23.1 nM

Sequence: CCUCUACAUGAGGAUCACCCAUGUGAGGAUAUCUCGGAGCAGCCACUUAAGGCACUCCAGAGAAGGCACGUGUA
- apparent Kd [1]: 18 nM
- apparent Kd [2]: 25.7 nM

Sequence: CCUGGAUCAUGAGGAUAUGGUACCUUAUUGGUACCAGAAGGCAUGUCUCUUGACAUGAGGAUCACCCAUGUAAUAAAUUCCAGG
- apparent Kd [3]: 841 nM
- apparent Kd [4]: 114 nM

Sequence: CCUGUACAUGAGGAUCACCCAUGUUAGGAUAUCUCGCCGUCGGCUUGCCGACGGUAUUAGAGAAGGGACAAGGG
- apparent Kd [1]: 32.3 nM
- apparent Kd [2]: 37.6 nM

Sequence: CCUUUAUAGAUCCAUUUUAACAACAUGAGGAUCACCCAUGUGCAGGAUAUCGAUUGUUUUACUUUCGAGAAGGGCAAAUUCAGC
- apparent Kd [1]: 19.3 nM
- apparent Kd [2]: 48.7 nM

Sequence: CCUUUGAAGAUCCUGGUUUUCGACAUGAGGAUCACCCAUGUGCAGGAUAUCGUGCCAGUGCUGUGCGAGAAGGGCAGUCUCUGC
- apparent Kd [1]: 17.1 nM
- apparent Kd [2]: 18.9 nM

Sequence: CCUUUUGUAUAAGGAUAUGUAACAAGGUAUAGAUCGGUAGAAUUUGUGCUUACAGAAGGUAUACAUGAGGAUCACCCAUGUCGA
- apparent Kd [1]: 22.1 nM
- apparent Kd [2]: 140 nM

Sequence: CCUUUUGUAUAAGGAUAUGUAACAAGGUGUAGGUUUGUAGGACUUGCGCUUACAGAAGGUAUACAUGAGGAUCACCCAUGUCGA
- apparent Kd [1]: 29.9 nM
- apparent Kd [2]: 157 nM

Sequence: CGACAGUACACAGGAUAUCCUCGACUUUGUCGAGGAGAAGGGUGUAAACAUGAGGAUCACCCAUGUAUACUGUCGAAAUAUAAU
- apparent Kd [3]: 350 nM
- apparent Kd [4]: 38.7 nM

Sequence: CGACCCUAAACGAAAUUAUGCAGUCAGGAUAUACAUGAGGAUCACCCAUGUGCGUACCAACUCGUGUAGAAGGGACUUUUAGGG
- apparent Kd [1]: 24.7 nM
- apparent Kd [2]: 84.6 nM

Sequence: CGAGAUCUUGAGAAGGCAUAAUAUAUAAUACCACAUGUUUACAUGAGGAUCACCCAUGUUUCCUAUGAGGAUAUCAGGAUUUCG
- apparent Kd [1]: 20.9 nM
- apparent Kd [2]: 17.1 nM

Sequence: CGAGCUGCUGUGAGGAUAUACCUAUGGGUGCGUGGGUAGAAGGCACAUGAGGAUCACCCAUGUCCUGCAGCUCG
- apparent Kd [1]: 255 nM
- apparent Kd [2]: 344 nM

Sequence: CGAGGGUGGGACCCACGCUUUCGACAUGAGGAUCACCCAUGUAAGGAUAUCGCGGCCUACCAUAGCGAGAAGGUACGUGCGGGU
- apparent Kd [1]: 13 nM
- apparent Kd [2]: 25.9 nM

Sequence: CGAUAACAUAGUUAUCCGUAACGGACAUGAGGAUCACCCAUGUAGGAUAUGUUACUCAACGAGUAACAGAAGGACAUGAGUCUU
- apparent Kd [1]: 38.2 nM
- apparent Kd [2]: 324 nM

Sequence: CGAUAAUAUAGUUAUCCGUAGCGAACAUGAGGAUCACCCAUGUAGGAUAUGUUACUAAACUAGUAACAGAAGGGCAUGAGUCUU
- apparent Kd [1]: 32.1 nM
- apparent Kd [2]: 74.5 nM

Sequence: CGAUAGGACAGAGGAUAUACACAUGAGGAUCACCCAUGUGAUUACAACGCGAAAGCUCCAAACAUGUAGAAGGCUGUCCUAUCG
- apparent Kd [1]: 18.1 nM
- apparent Kd [2]: 21.1 nM

Sequence: CGAUAGGACAGAGGAUAUACACAUGAGGAUCACCCAUGUGAUUACAACGCUUAAGCUUCAAACAUGUAGAAGGCUGUCCUAUCG
- apparent Kd [1]: 10.8 nM
- apparent Kd [2]: 19.4 nM

Sequence: CGAUAUGAUGCAGGAUAUCUAUCUUGAAUGAGGAGAGAAGGGCAUAGGGAGACAUAAGCCUUAUUACAUGAGGAUCACCCAUGU
- apparent Kd [1]: 12.9 nM
- apparent Kd [2]: 12 nM
